In ChEMBL document CHEMBL2034826, “Novel 1,2,4-triazole and imidazole derivatives of L-ascorbic and imino-ascorbic acid: synthesis, anti-HCV and antitumor activity evaluations” (Bioorg Med Chem, 2012):
Converted amounts (≈) assume the structure as drawn.

Assays:
Hepatitis C virus = experiment: Antiviral activity against HCV genotype 1b infected in HuH 5.2 cells expressing 1389luc-ubi-neo/NS3-3' assessed as inhibition of viral replication after 72 hrs by luciferase reporter gene assay; type: functional, organism-based, Hepacivirus hominis; conditions: Huh-5-2, 72 h
In short: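 Huh 5.2 cells carrying the genotype 1b I389luc-ubi-neo/NS3-3'/5.1 replicon, seeded at 6500 cells/well in medium without Geneticin and left overnight. Four-step 1-to-5 compound dilutions, 72 h at 37 °C. Cells washed and lysed, then luciferase luminescence read and expressed as percent of untreated controls. EC50 and EC90 from the dose-response curve.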

[1] = Cytotoxicity against human HuH5.2 cells after 72 hrs by MTS assay; type: cell-based, Huh-5-2
In short: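 Replicon-bearing Huh 5.2 cells treated in parallel with the antiviral plates using a four-step 1-to-5 dilution series for 72 h. Medium replaced with 5% MTS in phenol red-free medium for 1.5 h, absorbance read at 498 nm, and converted to percent of untreated controls. CC50 is the concentration that reduces metabolic activity by 50%, taken from the dose-response curve.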

[2] = Cytostatic activity against mouse L1210/0 after 48 hrs by cell counting; type: functional; conditions: L1210/0, 48 h
In short: (§1)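 Suspension leukaemia cells in RPMI-1640 with 10% FBS, 2 mM L-glutamine, 0.075% NaHCO3. Seeded at 5–7.5 × 10^4 cells/well with compound and grown at 37 °C for 48 h (L1210) or 72 h (CEM). Cells counted by Coulter counter. IC50 is the concentration that reduces viable cell number by 50%.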

CCRF-CEM [3] = experiment: Cytostatic activity against human CEM/0 after 72 hrs by cell counting; type: functional; in short: as §1
HeLa = experiment: Antiproliferative activity against human HeLa cells after 72 hrs by MTT assay; type: functional, cell-based
In short: (§2)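 Monolayer lines grown in DMEM with 10% FBS, 2 mM L-glutamine, penicillin/streptomycin, 37 °C, 5% CO2. Seeded at 3000–6000 cells/well by doubling time, then compound added as five 10-fold dilutions (1 × 10^-8 to 1 × 10^-4 M), DMSO ≤0.1%, for 72 h. MTT read-out converted to percentage growth versus untreated wells. IC50 from linear regression. Quadruplicate points, three experiments.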

MCF7 = experiment: Antiproliferative activity against human MCF7 cells after 72 hrs by MTT assay; type: functional, cell-based; conditions: MCF7, 72 h; in short: as §2
HepG2 = experiment: Antiproliferative activity against human HepG2 cells after 72 hrs by MTT assay; type: functional, cell-based; conditions: HepG2, 72 h; in short: as §2
SW-620 = experiment: Antiproliferative activity against human SW620 cells after 72 hrs by MTT assay; type: functional, cell-based; conditions: SW-620, 72 h; in short: as §2
MIA PaCa-2 = experiment: Antiproliferative activity against human MIAPaCa2 cells after 72 hrs by MTT assay; type: functional, cell-based; conditions: MIA PaCa-2, 72 h; in short: as §2
WI-38 = experiment: Antiproliferative activity against human WI38 cells after 72 hrs by MTT assay; type: cell-based; conditions: WI-38, 72 h; in short: as §2
L1210 [4] = experiment: Ratio of ribavirin IC50 to compound IC50 for IMPDH in mouse L1210 cells; type: cell-based
CCRF-CEM [5] = experiment: Ratio of ribavirin IC50 to compound IC50 for IMPDH in human CEM cells; type: cell-based
[6] = (§3) Inhibition of IMPDH in mouse L1210 cells assessed as […] after 20 to 60 mins; type: cell-based
In short: (§4)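 Intact L1210 or CEM cells given [2,8-3H]hypoxanthine, which the cells convert to labelled IMP. IMPDH activity measured as 3H release, sampled at 20, 40 and 60 min with or without compound at varying concentrations. After centrifugation at 1100×g for 10 min, supernatant radioactivity counted. Free 3H before cell incubation was below 10% of added label.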

L1210 [7] = experiment: as §3; type: cell-based; in short: as §4
[8] = (§5) Inhibition of IMPDH in human CEM cells assessed as […] after 20 to 60 mins; type: cell-based; conditions: CCRF-CEM; in short: as §4
CCRF-CEM [9] = experiment: as §5; type: cell-based; in short: as §4
[10] = Selectivity index, ratio of CC50 for human HuH5.2 cells to EC50 for HCV genotype 1b

Compound	EC50 (Hepatitis C virus) [µg/mL]	CC50 at 72 h [1] [µg/mL]	IC50 [2] [µM]	IC50 (CCRF-CEM [3]) [µM]	IC50 (HeLa) [µM]	IC50 (MCF7) [µM]	IC50 (HepG2) [µM]	IC50 (SW-620) [µM]	IC50 (MIA PaCa-2) [µM]	IC50 (WI-38) [µM]	EC90 (Hepatitis C virus) [µg/mL]	Ratio IC50 (L1210 [4])	Ratio IC50 (CCRF-CEM [5])	IC50 [6] [µM]	inhibition (L1210 [7])	IC50 [8] [µM]	inhibition (CCRF-CEM [9])	Ratio CC50/EC50 [10]
COC(=O)c1ncn(CC=C2OC(=O)C(O)=C2O)n1 (mixture of isomers)	61.3	> 100	370	> 500	> 100	> 100	> 100	> 100	> 100	> 100								
NC(=O)c1ncn(CCC2(O)NC(=O)C(OCc3ccccc3)=C2OCc2ccccc2)c1C(N)=O (stereo unspecified)	> 100	> 100	198	154	> 100	> 100	> 100	> 100	> 100	98	> 100	50	50					
NC(=O)c1ncn(CCC2(O)NC(=O)C(OCc3ccccc3)=C2OCc2ccccc2)n1 (stereo unspecified)	> 100	> 100	≥ 500	445	> 100	61	66	> 100	> 100	> 100	> 100							
NC(=O)c1ncn([C@@H]2O[C@H](CO)[C@@H](O)[C@H]2O)n1 [RIBAVIRIN]			22	63										1	Dose-dependent effect	1	Dose-dependent effect	
COC(=O)c1ncn(C[C@H](O)[C@H]2OC(=O)C(OCc3ccccc3)=C2OCc2ccccc2)n1	62.1 (≈ 133 µM)	> 100	> 100	> 100	> 100	> 100	> 100	> 100	> 100	> 100								
O=c1[nH]cc(F)c(=O)[nH]1 [FLUOROURACIL]					14.9	66.9	56.2	6.68	11.7	24.7								
N#Cc1ncn(C/C=C2\OC(=O)C(OCc3ccccc3)=C2OCc2ccccc2)c1C#N (mixture of isomers)	> 100	> 100	21	7.3	59	63	92	73	36	73	> 100							
COc1cccc2c1C(=O)c1c(O)c3c(c(O)c1C2=O)C[C@@](O)(C(=O)CO)C[C@@H]3O[C@H]1C[C@H](N)[C@H](O)[C@H](C)O1 [DOXORUBICIN]			1.3	0.39			0.05	0.04	0.03	0.04								
COC(=O)c1ncn(CC=C2OC(=O)C(OCc3ccccc3)=C2OCc2ccccc2)c1C(=O)OC (mixture of isomers)	13.3	70.5	32	10	34	52	55	49	33	> 100	22.7	50	50					5.3
COC(=O)c1ncn(CC=C2OC(=O)C(OCc3ccccc3)=C2OCc2ccccc2)n1 (mixture of isomers)	78.5	> 100	103	44	97	54	70	> 100	80	> 100	> 100	50	50					
COC(=O)c1ncn(CCC2(O)NC(=O)C(OCc3ccccc3)=C2OCc2ccccc2)c1C(=O)OC (stereo unspecified)	36.6 (≈ 70.2 µM)	> 100	46	35	81	> 100	> 100	> 100	47	52	81.3 (≈ 156 µM)							
